# From ChEMBL document CHEMBL3112482, “Nonclassical antifolates, part 5. Benzodiazepine analogs as a new class of DHFR inhibitors: synthesis, antitumor testing and molecular modeling study” (Eur J Med Chem, 2014)
# Tests used:
# Dihydrofolate reductase = target: T1, Dihydrofolate reductase (Bos taurus, UniProt P00376); test: Inhibition of bovine liver DHFR measured for every 1 min of 10 mins
# T1 sequence (P00376 whole entry): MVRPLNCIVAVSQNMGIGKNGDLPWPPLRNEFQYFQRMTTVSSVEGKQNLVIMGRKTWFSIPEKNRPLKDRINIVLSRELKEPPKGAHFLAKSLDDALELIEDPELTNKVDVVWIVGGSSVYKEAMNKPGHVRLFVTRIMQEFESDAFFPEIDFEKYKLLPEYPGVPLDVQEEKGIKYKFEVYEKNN
# [1] = target: Dihydrofolate reductase (Bos taurus) (UniProt P00376); test: Ratio of MTX IC50 to compound IC50 for bovine liver DHFR
# How it was run: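 Bovine liver DHFR in Tris buffer pH 7.5, with dihydrofolate substrate. Final working levels were 0.29 g/l NADPH and 15 U/l DHFR. Absorbance was read at 340 nm at room temperature in kinetic mode every 1 min for 10 min. ΔA/min was taken relative to DMSO control to give % inhibition versus log concentration, from which the IC50 was derived. Methotrexate was the reference.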
SMILES,IC50 (Dihydrofolate reductase) [µM],Ratio IC50 [1]
COc1ccc(/C=C2\CCCC3=C(c4ccc(OC)c(OC)c4)Nc4ccccc4N=C32)cc1OC,0.06,
COc1cc(/C=C2\CCCC3=C(c4cc(OC)c(OC)c(OC)c4)Nc4cc(C)c(C)cc4N=C32)cc(OC)c1OC,1,
Clc1cc2c(cc1Cl)NC(c1ccc(Br)cc1)=C1CCC/C(=C\c3ccc(Br)cc3)C1=N2,0.1,

# Continued, values first:
IC50 (Dihydrofolate reductase) [µM],Ratio IC50 [1],SMILES
0.004,20,COc1ccc(/C=C2\CCCC3=C(c4ccc(OC)c(OC)c4)Nc4cc(C)c(C)cc4N=C32)cc1OC
70,,Cc1cc2c(cc1C)NC(c1ccc(Cl)cc1)=C1CCC/C(=C\c3ccc(Cl)cc3)C1=N2
0.1,,COc1ccc(/C=C2\CCCC3=C(c4ccc(OC)cc4)Nc4cc(C)c(C)cc4N=C32)cc1
